Where “and” joins values, the source holds several entries; their conditions need not be identical. Equal entries are not always repeated.
Test system: Fibroblast
Assay: Multiplex assay against human fibroblast
Format: toxicity, cell-based
In short: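 Phenotypes for tubulin, mitochondrial mass and membrane permeability are expressed as per cents of healthy-nucleus cells. Cells were stained live at seeding with Hoechst33342, BioTracker Green Microtubule Cytoskeleton Dye, MitoTracker Red and Annexin V Alexa Fluor 680, then imaged after compound addition on a CQ1 microscope at 37°C and 5% CO2. Machine-learning gating in CellPathfinder separated Hoechst high-intensity objects from normal cells, divided normal cells by nuclear state (healthy, pyknosed, fragmented) and divided pyknosed cells into mitotic or apoptotic.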

[1] = 12 h, 1 µM, compound concentration 1 uM
[2] = 12 h, 10 µM, compound concentration 10 uM
[3] = 24 h, 1 µM, compound concentration 1 uM
[4] = 24 h, 10 µM, compound concentration 10 uM
[5] = 48 h, 1 µM, compound concentration 1 uM
[6] = 48 h, 10 µM, compound concentration 10 uM

## O=C1[C@H](Cc2ccc(O)cc2)N2C(=O)CCN(C(=O)NCc3ccccc3)[C@H]2CN1Cc1cccc2ccccc12
[1]
  Population Apoptotic (%): 32% and 30%
  Population Fragmented Nuclei (%): 18% and 27%
  Population Healthy Nuclei (%): 57% and 45%
  Population Hoechst High Intensity Objects (%): 3% and 2%
  Population Membrane Permeable-Phenotype (%): 0% and 5%
  Population Mitochondria Different-Phenotype (%): 11% and 13%
  Population Mitotic Cells (%): 67% and 69%
  Population Normal (%): 96% and 97%
  Population Pyknosed Nuclei (%): 24% and 26%
  Population Tubulin-Different-Phenotype (%): 47% and 58%
  Total Cell Count: 160 and 152
[2]
  Population Apoptotic (%): 35% and 45%
  Population Fragmented Nuclei (%): 18% and 23%
  Population Healthy Nuclei (%): 58% and 45%
  Population Hoechst High Intensity Objects (%): 8% and 9%
  Population Membrane Permeable-Phenotype (%): 0% and 8%
  Population Mitochondria Different-Phenotype (%): 24% and 15%
  Population Mitotic Cells (%): 64% and 55%
  Population Normal (%): 91% and 90%
  Population Pyknosed Nuclei (%): 23% and 30%
  Population Tubulin-Different-Phenotype (%): 84% and 83%
  Total Cell Count: 146 and 144
[3]
  Population Apoptotic (%): 42% and 28%
  Population Fragmented Nuclei (%): 16% and 30%
  Population Healthy Nuclei (%): 62% and 47%
  Population Hoechst High Intensity Objects (%): 3% and 2%
  Population Membrane Permeable-Phenotype (%): 3% and 7%
  Population Mitochondria Different-Phenotype (%): 7% and 8%
  Population Mitotic Cells (%): 57% and 71%
  Population Normal (%): 96% and 97%
  Population Pyknosed Nuclei (%): 21% and 22%
  Population Tubulin-Different-Phenotype (%): 49% and 58%
  Total Cell Count: 158 and 147
[4]
  Population Apoptotic (%): 44% and 64%
  Population Fragmented Nuclei (%): 15% and 25%
  Population Healthy Nuclei (%): 62% and 47%
  Population Hoechst High Intensity Objects (%): 10% and 7%
  Population Mitochondria Different-Phenotype (%): 44% and 21%
  Population Mitotic Cells (%): 55% and 35%
  Population Normal (%): 89% and 92%
  Population Pyknosed Nuclei (%): 21% and 26%
  Population Tubulin-Different-Phenotype (%): 83%
  Total Cell Count: 141 and 137
[5]
  Population Apoptotic (%): 62% and 54%
  Population Fragmented Nuclei (%): 22% and 37%
  Population Healthy Nuclei (%): 59% and 45%
  Population Hoechst High Intensity Objects (%): 7% and 5%
  Population Membrane Permeable-Phenotype (%): 2% and 5%
  Population Mitochondria Different-Phenotype (%): 7% and 6%
  Population Mitotic Cells (%): 37% and 45%
  Population Normal (%): 92% and 94%
  Population Pyknosed Nuclei (%): 17%
  Population Tubulin-Different-Phenotype (%): 54% and 48%
  Total Cell Count: 164 and 135
[6]
  Population Apoptotic (%): 85% and 66%
  Population Fragmented Nuclei (%): 21% and 32%
  Population Healthy Nuclei (%): 58% and 53%
  Population Hoechst High Intensity Objects (%): 15% and 10%
  Population Membrane Permeable-Phenotype (%): 0% and 5%
  Population Mitochondria Different-Phenotype (%): 50% and 38%
  Population Mitotic Cells (%): 14% and 33%
  Population Normal (%): 84% and 89%
  Population Pyknosed Nuclei (%): 20% and 14%
  Population Tubulin-Different-Phenotype (%): 85% and 94%
  Total Cell Count: 124 and 119

## Cc1cc(-c2ccc3c(c2)CC[C@H]3N2CC3(CCN(C(=O)Cc4cn5cc(C)sc5n4)CC3)C2)ncn1 [PF-5190457]
[1]
  Population Apoptotic (%): 29% and 30%
  Population Fragmented Nuclei (%): 16% and 18%
  Population Healthy Nuclei (%): 71% and 46%
  Population Hoechst High Intensity Objects (%): 4%
  Population Membrane Permeable-Phenotype (%): 1% and 9%
  Population Mitochondria Different-Phenotype (%): 5% and 0%
  Population Mitotic Cells (%): 70%
  Population Normal (%): 96% and 95%
  Population Tubulin-Different-Phenotype (%): 24% and 48%
  Total Cell Count: 150 and 121
[2]
  Population Apoptotic (%): 36% and 45%
  Population Fragmented Nuclei (%): 17% and 20%
  Population Healthy Nuclei (%): 63% and 55%
  Population Hoechst High Intensity Objects (%): 4% and 1%
  Population Membrane Permeable-Phenotype (%): 1% and 6%
  Population Mitochondria Different-Phenotype (%): 5% and 4%
  Population Mitotic Cells (%): 63% and 54%
  Population Normal (%): 95% and 98%
  Population Pyknosed Nuclei (%): 18% and 24%
  Population Tubulin-Different-Phenotype (%): 38% and 56%
  Total Cell Count: 186 and 138
[3]
  Population Fragmented Nuclei (%): 19% and 23%
  Population Healthy Nuclei (%): 72% and 43%
  Population Hoechst High Intensity Objects (%): 2% and 3%
  Population Membrane Permeable-Phenotype (%): 1% and 5%
  Population Mitochondria Different-Phenotype (%): 4% and 5%
  Population Mitotic Cells (%): 45% and 84%
  Population Normal (%): 97% and 96%
  Population Tubulin-Different-Phenotype (%): 26% and 54%
  Total Cell Count: 141 and 126
[4]
  Population Apoptotic (%): 44% and 53%
  Population Fragmented Nuclei (%): 19% and 25%
  Population Healthy Nuclei (%): 64% and 49%
  Population Hoechst High Intensity Objects (%): 3% and 5%
  Population Membrane Permeable-Phenotype (%): 0% and 1%
  Population Mitochondria Different-Phenotype (%): 6% and 7%
  Population Mitotic Cells (%): 55% and 46%
  Population Normal (%): 96% and 94%
  Population Pyknosed Nuclei (%): 16% and 25%
  Population Tubulin-Different-Phenotype (%): 37% and 60%
  Total Cell Count: 180 and 134
[5]
  Population Apoptotic (%): 78% and 34%
  Population Fragmented Nuclei (%): 30% and 32%
  Population Healthy Nuclei (%): 59% and 47%
  Population Hoechst High Intensity Objects (%): 6% and 2%
  Population Mitochondria Different-Phenotype (%): 2% and 6%
  Population Normal (%): 93% and 97%
  Population Pyknosed Nuclei (%): 9% and 20%
  Population Tubulin-Different-Phenotype (%): 23% and 68%
  Total Cell Count: 157 and 132
[6]
  Population Apoptotic (%): 63% and 62%
  Population Fragmented Nuclei (%): 22% and 30%
  Population Healthy Nuclei (%): 66% and 51%
  Population Hoechst High Intensity Objects (%): 6% and 1%
  Population Membrane Permeable-Phenotype (%): 0% and 5%
  Population Mitochondria Different-Phenotype (%): 12% and 14%
  Population Mitotic Cells (%): 36% and 37%
  Population Normal (%): 93% and 98%
  Population Pyknosed Nuclei (%): 10% and 18%
  Population Tubulin-Different-Phenotype (%): 37% and 64%
  Total Cell Count: 192 and 135

## C[C@H](N)COC(=O)[C@@H](CCCCN)NC(=O)Cc1c(-c2ccc3ccccc3c2)[nH]c2c1ccc1ccccc12
[1]
  Population Apoptotic (%): 32% and 50%
  Population Fragmented Nuclei (%): 18% and 25%
  Population Healthy Nuclei (%): 65% and 51%
  Population Hoechst High Intensity Objects (%): 1% and 4%
  Population Membrane Permeable-Phenotype (%): 0% and 5%
  Population Mitochondria Different-Phenotype (%): 7% and 4%
  Population Mitotic Cells (%): 67% and 50%
  Population Normal (%): 98% and 95%
  Population Pyknosed Nuclei (%): 15% and 23%
  Population Tubulin-Different-Phenotype (%): 32% and 36%
  Total Cell Count: 179 and 170
[2]
  Population Apoptotic (%): 43% and 62%
  Population Fragmented Nuclei (%): 13% and 32%
  Population Healthy Nuclei (%): 69% and 50%
  Population Hoechst High Intensity Objects (%): 2% and 7%
  Population Membrane Permeable-Phenotype (%): 1% and 5%
  Population Mitochondria Different-Phenotype (%): 8% and 6%
  Population Mitotic Cells (%): 56% and 37%
  Population Normal (%): 97% and 92%
  Population Pyknosed Nuclei (%): 16% and 17%
  Population Tubulin-Different-Phenotype (%): 33% and 47%
  Total Cell Count: 183 and 167
[3]
  Population Apoptotic (%): 53% and 29%
  Population Fragmented Nuclei (%): 16% and 25%
  Population Healthy Nuclei (%): 66% and 54%
  Population Hoechst High Intensity Objects (%): 3% and 7%
  Population Membrane Permeable-Phenotype (%): 0% and 3%
  Population Mitochondria Different-Phenotype (%): 5% and 7%
  Population Mitotic Cells (%): 46% and 70%
  Population Normal (%): 96% and 92%
  Population Pyknosed Nuclei (%): 17% and 20%
  Population Tubulin-Different-Phenotype (%): 30% and 39%
  Total Cell Count: 179 and 162
[4]
  Population Apoptotic (%): 63% and 50%
  Population Fragmented Nuclei (%): 13% and 36%
  Population Healthy Nuclei (%): 74% and 50%
  Population Hoechst High Intensity Objects (%): 7% and 6%
  Population Membrane Permeable-Phenotype (%): 0% and 5%
  Population Mitochondria Different-Phenotype (%): 5%
  Population Mitotic Cells (%): 36% and 50%
  Population Normal (%): 92% and 93%
  Population Pyknosed Nuclei (%): 11% and 13%
  Population Tubulin-Different-Phenotype (%): 31% and 54%
  Total Cell Count: 171 and 159
[5]
  Population Apoptotic (%): 72% and 51%
  Population Fragmented Nuclei (%): 21% and 30%
  Population Healthy Nuclei (%): 65% and 50%
  Population Hoechst High Intensity Objects (%): 5% and 2%
  Population Membrane Permeable-Phenotype (%): 0% and 3%
  Population Mitochondria Different-Phenotype (%): 7% and 6%
  Population Mitotic Cells (%): 27% and 48%
  Population Normal (%): 94% and 97%
  Population Pyknosed Nuclei (%): 12% and 18%
  Population Tubulin-Different-Phenotype (%): 26% and 39%
  Total Cell Count: 186 and 169
[6]
  Population Apoptotic (%): 46% and 55%
  Population Fragmented Nuclei (%): 16% and 36%
  Population Healthy Nuclei (%): 68% and 52%
  Population Hoechst High Intensity Objects (%): 9% and 5%
  Population Membrane Permeable-Phenotype (%): 0% and 7%
  Population Mitochondria Different-Phenotype (%): 4% and 8%
  Population Mitotic Cells (%): 53% and 44%
  Population Normal (%): 90% and 94%
  Population Pyknosed Nuclei (%): 15% and 11%
  Population Tubulin-Different-Phenotype (%): 35% and 54%
  Total Cell Count: 185 and 166

Source: ChEMBL document CHEMBL5724801, “EUbOPEN Chemogenomics Library - Multiplex” (2024)
